# Apaf-1 inh: inhibitors of human Apaf-1 apoptosome; actives 0.71% (n = 330,000); AID 489030; inhibition, % at 20 µM; reconstituted apoptosome caspase-3 activity, DEVD-Rh110 fluorescence; active = inhibition of at least 40% at 20 µM;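 also: plate controls were DMSO wells for no effect and DEVD-CHO caspase inhibitor wells for full effect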
#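 Assay system – apoptosome proteins · Medium – Hepes buffer, pH 7.5 · Also added – cytochrome c with DEVD-Rh110 · Timing – 30 min compound preincubation, 50 min activation, room temperature · Detection – Rh110 fluorescence, excitation 480 nm, emission 540 nm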
# SENP7 block: SENP7 protease inhibition | Q9BQF6 | recombinant SENP7, Z-RLRGG-aminoluciferin luminescence, 40 min | inhibition, % at 5 µM | actives 1.5% (n = 330,000);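 active = inhibition above about 50% at the single test dose, limit read from the data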;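 also: plate controls were DMSO with enzyme for no effect and no enzyme buffer wells for full effect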
# SENP8 block-1: blocks the human protease SENP8; purified SENP8, Z-RLRGG-aminoluciferin cleavage, luminescence; AID 2540; inhibition, % at 10 µM; Q96LD8; actives 1.2% (n = 330,000); in the data active = inhibition above about 50%
# Target sequence (Q96LD8 whole entry, looked up): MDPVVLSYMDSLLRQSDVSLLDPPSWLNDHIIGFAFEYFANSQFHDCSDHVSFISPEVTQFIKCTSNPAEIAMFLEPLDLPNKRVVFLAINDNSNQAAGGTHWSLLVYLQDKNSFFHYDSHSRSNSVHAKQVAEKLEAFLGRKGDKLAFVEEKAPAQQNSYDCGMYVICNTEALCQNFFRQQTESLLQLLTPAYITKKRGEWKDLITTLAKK
# SENP6 inh: inhibitors of human SENP6 protease. Recombinant SENP6 catalytic domain, aminoluciferin luminescence. inhibition, % at 10 µM. actives 1.8% (n = 330,000);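 active = inhibition above about 50% at the single tested dose, limit read from the data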;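 also: plate controls were DMSO wells with enzyme for no effect and DMSO wells lacking enzyme for full effect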
# SENP8 block-2: SENP8 (human) protease inhibition. Q96LD8. actives 0.64% (n = 360,000). inhibition, % at 20 µM. recombinant SENP8, Nedd8 substrate fluorescence; in the data active = inhibition mostly above about 40%, no sharp cut-off; inactive = mostly below about 27%
# UBC13 polyUb: human UBC13 polyubiquitination inhibition | P61088 | UBC13 polyubiquitin chain formation, TR-FRET | inhibition, % at 20 µM | actives 0.47% (n = 330,000) | AID 485273; in the data active = inhibition above about 45%, passing the limit was not always enough
# Target sequence (P61088 whole entry, looked up): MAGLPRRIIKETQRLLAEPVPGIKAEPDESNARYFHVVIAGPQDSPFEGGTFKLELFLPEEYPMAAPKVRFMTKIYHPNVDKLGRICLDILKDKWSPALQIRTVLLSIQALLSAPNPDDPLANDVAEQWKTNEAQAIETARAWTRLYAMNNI
# SENP8 conf: human SENP8 inhibition, confirmed; shares compounds with SENP7 block; Recombinant SENP8, Z-RLRGG-aminoluciferin luminescence, 60 min; inhibition, % at 12.5 µM; actives 40% (n = 6,200); AID 488912;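 active = mean inhibition across replicates above about 50%, limit read from the data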
# SENP6 conf: confirmation of human SENP6 protease inhibitors; shares compounds with SENP7 block; recombinant SENP6, Z-RLRGG-aminoluciferin luminescence; inhibition, % at 12.5 µM; actives 58% (n = 6,200); AID 488915
# SENP7 conf: confirmation of human SENP7 protease inhibitors; shares compounds with SENP7 block; recombinant SENP7, Z-RLRGG-aminoluciferin luminescence, 40 min; inhibition, % at 12.5 µM; actives 69% (n = 6,200); AID 488917
# Casp3 SENP sel: caspase-3 inhibition (SENP selectivity assay); actives 60% (n = 6,200); AID 488918; inhibition, % at 12.5 µM; shares compounds with SENP7 block; purified caspase-3, Z-DEVD-aminoluciferin luminescence, 60 min;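 active = mean inhibition above about 50%, limit read from the data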;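 also: plate controls were enzyme with DMSO for no effect and wells without caspase-3 for full effect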
# Target sequence (P42574 28-227 limits assumed): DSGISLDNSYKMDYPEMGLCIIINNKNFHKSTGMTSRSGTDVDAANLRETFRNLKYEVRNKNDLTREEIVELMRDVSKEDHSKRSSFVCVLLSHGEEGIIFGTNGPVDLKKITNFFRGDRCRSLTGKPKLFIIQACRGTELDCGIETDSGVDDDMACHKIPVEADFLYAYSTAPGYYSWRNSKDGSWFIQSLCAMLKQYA
# Luc interf: interferes with luciferase luminescence in SENP counter-screen. Pre-incubated SENP8/Z-RLRGG-aminoluciferin, luciferase luminescence interference. shares compounds with SENP7 block. inhibition, % at 12.5 µM. actives 39% (n = 6,200);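 active = mean inhibition above about 50% when retested at one dose, limit read from the data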;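 also: plate controls were DMSO wells with completed reaction for no effect and substrate without enzyme for full effect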
# * = called active by the depositor; · = no result shown. Rows were chosen to be rich in hits. Some 3% of all compounds tested hit in one or more screens of this group.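 The calls were made as follows, unless noted: active = mean inhibition above about 50% in the one-dose retest (limit read from the data); inactive = the rest.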
SMILES,Apaf-1 inh,SENP7 block,SENP8 block-1,SENP6 inh,SENP8 block-2,UBC13 polyUb,SENP8 conf,SENP6 conf,SENP7 conf,Casp3 SENP sel,Luc interf
Clc1ccc(-c2nc3n(n2)Cc2ccccc2-3)cc1,7,99*,87*,63*,20,-2,-20,11,26,30,2
O=S(=O)(/N=C(/Nc1nc2ccccc2s1)c1ccccc1)c1ccccc1,9,15,60*,72*,-8,-21,1,7,9,12,23
Cc1ccnc2nc(C(=O)OCC(=O)N(C)C3CCCCC3)nn12,·,·,·,·,14,·,·,·,·,·,·
COc1ccc(-c2cc(C(=O)Nc3cccc(Cl)c3)no2)cc1,-3,78*,18,15,8,4,-21,-12,-4,11,-5
CN(C(=O)CSc1nc(N)cc(N)n1)C1CCS(=O)(=O)C1 (centres undefined),2,0,2,0,-1,3,·,·,·,·,·
Cc1ccccc1C(=O)NC1CCN(CC(=O)Nc2ccccc2)CC1,-8,0,1,-1,8,9,·,·,·,·,·
CCOC(=O)CSC1=NC(=O)/C(=C/c2ccc(OC)cc2)S1,-8,29,33,77*,12,21,7,5,5,27,30
O=C(Nc1ccc(S(=O)(=O)N2CCCC2)cc1)c1cccnc1Cl,11,9,-4,-10,8,-2,·,·,·,·,·
CC(C)C[C@H](NC(=O)N1CC(=O)Nc2ccccc21)C(=O)N[C@H](C(=O)O)c1ccccc1,·,·,·,·,21,·,·,·,·,·,·
Fc1cccc(NC(=S)Nc2cccc3ccccc23)c1,29,29,28,57*,-393,-4,-22,-16,-9,-11,-5
NC(=O)c1ccc(-c2noc(-c3ccccc3F)n2)cc1,1,77*,66*,74*,16,11,36,63*,77*,69*,20
O=[N+]([O-])c1cccc2c(N3CCCC3)ccnc12,-3,4,-3,-7,27,-30,·,·,·,·,·
CCCCc1ccc(-c2ccc(Br)cc2O)nc1,12,68*,-5,12,28,30,10,10,11,25,4
CN(C(=O)CSc1nnc(Cc2ccccc2F)n1N)C1CCCCC1,12,2,-13,-29,-38,-16,·,·,·,·,·
CC1CN(C(=O)CCC(=O)NCc2ccc(Cl)cc2)c2ccccc2O1 (centres undefined),9,9,-15,-4,8,3,·,·,·,·,·
O=C(N/N=C/c1ccc(Sc2ccccn2)o1)c1cc2ccccc2cc1O,15,64*,93*,94*,-61,-26,90*,97*,101*,92*,76*
Fc1ccc(CCN2CCN=C2Nc2ccccc2)cc1,-9,-2,-2,-9,9,14,·,·,·,·,·
Cc1cccc(NCc2cc(Cl)ccc2O)n1,0,7,-5,-58,12,24,·,·,·,·,·
Cc1ccc2nc(-c3ccccn3)oc2c1,3,81*,63*,83*,-417,11,9,71*,95*,89*,44
COc1ccc(-c2cc(C(=O)N3CCN(c4cccc(C)c4C)CC3)c3ccccc3n2)cc1OC,31,2,-4,-13,-486,8,·,·,·,·,·
O=C(O)c1cccc(NC(=S)NC(=O)c2cccc(OCc3ccccc3)c2)c1,10,-4,34,56*,18,-5,71*,61*,76*,8,63*
Cc1nn(-c2ccccc2)c(Cl)c1/C=N/NC(=O)c1[nH]ncc1Br,1,95*,92*,92*,9,3,8,94*,102*,95*,20
Cc1ccc(-c2csc(NC(=O)c3cccc(C)c3)c2C(=O)O)cc1,-9,69*,92*,97*,-98,-2,-7,96*,100*,91*,84*
CN(C(=O)COc1ccc2ccc(=O)oc2c1)C1CCS(=O)(=O)C1 (centres undefined),9,92*,2,12,-291,-9,6,7,10,7,0
CC(C)C(=O)Nc1ccc(N2CCN(c3ccc(F)cc3)CC2)cc1,-4,-5,-2,6,15,-2,·,·,·,·,·
SMILES,Apaf-1 inh,SENP7 block,SENP8 block-1,SENP6 inh,SENP8 block-2,UBC13 polyUb,SENP8 conf,SENP6 conf,SENP7 conf,Casp3 SENP sel,Luc interf
Cc1cccc(C(=O)Nc2scc(-c3ccc(Br)cc3)c2C(=O)O)c1,-4,7,72*,39,-28,18,21,54*,28,24,10
CCC(C)(C)NC(=O)C(c1ccc(OC)cc1)N(C(=O)CCC(=O)Nc1cc(C)on1)c1ccc2c(c1)OCCO2 (centres undefined),4,2,4,7,2,4,·,·,·,·,·
O=C1NC(=S)S/C1=C\c1coc2ccc(O)cc2c1=O,-7,4,60*,81*,18,-1,7,69*,44,37,74*
Cc1nc2sc(-c3ccccc3)nn2c(=O)c1Br,2,73*,60*,75*,-30,13,48,33,42,61*,11
O=C(NC(=S)N1CCN(C/C=C/c2ccccc2)CC1)c1ccco1,-11,-5,-4,2,4,3,·,·,·,·,·
O=C1CCC(=O)c2ccc3c4c(ccc1c24)CC3,·,·,·,·,-454,·,·,·,·,·,·
Cc1ccc(-c2nc(-c3ccccn3)no2)cc1,3,99*,98*,99*,27,0,4,101*,103*,100*,99*
Cc1cccc(N/C=C/C(=O)c2cccs2)c1C,3,94*,95*,95*,-22,6,11,99*,102*,95*,95*
CCOc1ccc(-c2cc(C(=O)NCc3cc(C(F)(F)F)cc(C(F)(F)F)c3)[nH]n2)c(C)c1,·,·,·,·,15,·,·,·,·,·,·
O=C(Nc1ccc2nc3ccccc3nc2c1)c1ccccc1,·,·,·,·,-233,·,·,·,·,·,·
COc1cccc(NC(=O)CC(=O)c2ccc([N+](=O)[O-])cc2)c1,9,58*,69*,71*,22,-8,82*,80*,93*,72*,74*
Cc1ccc(CN2CC(C(=O)N3CCN(S(=O)(=O)c4cc(C)ccc4C)CC3)CC2=O)cc1 (centres undefined),29,11,-6,-7,5,1,·,·,·,·,·
COc1ccc(-n2c(SCC(=O)NCC3CCCO3)nc3ccccc3c2=O)cc1Cl (centres undefined),·,·,·,·,11,·,·,·,·,·,·

# Screens from PubChem.
